Results published in paper PMC6923438 (Saudi Journal of Biological Sciences, 2019).

Legend:
STZ-induced T1DM [1] = assay type: in vivo; settings: glibenclamide group (2.5 mg/kg), STZ induced mice
Outline: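 Swiss albino mice (20 ± 5 g, either sex) were given STZ 40 mg/kg i.p. for 5 days; mice with fasting glucose >220 mg/dl were taken as diabetic (18/group). They were dosed orally once daily for 2 weeks. Tail-vein glucose (glucometer) and body weight were recorded at intervals; weight loss was taken as day 1 versus pre-sacrifice weight. Liver and kidneys were weighed at sacrifice for organ index.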

3T3-L1 preadipocyte = 3T3-L1 preadipocyte differentiation; assay type: cell-based; settings: Oil Red O, TG content; vs induced control
Outline: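 3T3-L1 cells seeded at 2×10^4 cells/mL in 6-well plates. Differentiation was induced in DMEM with insulin (10 µg/mL), IBMX (0.5 mM), dexamethasone (1 µM) and 10% FBS for 48 h, then DMEM with insulin and FBS, then basic medium changed every 48 h. Test compound (12.5, 25, 50 µg/mL) was present throughout. Lipid droplets stained with Oil Red O 10 days after induction.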

STZ-induced T1DM [2] = assay: Pancreatic islet mass and pancreas histopathology in STZ-induced T1DM; assay type: in vivo, mice
Outline: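 STZ-diabetic mice (40 mg/kg i.p. × 5 days; glucose >220 mg/dl) were gavaged daily for 2 weeks with test compound at 10 or 20 mg/kg, or glibenclamide 2.5 mg/kg. Pancreas was formalin-fixed, paraffin-embedded, cut at 5 µm and stained with H&E. Islet mass was calculated as pancreas weight × relative β-cell area on slides; ANOVA versus model group.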

gut microbiota = assay: 16S rRNA gene sequencing of caecal content, STZ induced diabetic rats; assay type: in vivo; settings: STZ + Gli (2.5 mg/kg)
3T3-L1 adipocyte = assay: Glucose consumption in 3T3-L1 adipocyte; assay type: cell-based

COc1ccc(Cl)cc1C(=O)NCCc1ccc(S(=O)(=O)NC(=O)NC2CCCCC2)cc1 [Glibenclamide, glibenclamide]
renal index (STZ-induced T1DM [1]): 1.41 ± 0.13 | 3T3-L1 preadipocyte differentiation (3T3-L1 preadipocyte): significant differentiation | pancreas histopathology (STZ-induced T1DM [2]; STZ induced type I DM): almost similar histopathology effect | β-cell mass (STZ-induced T1DM [2]; glibenclamide group (2.5 mg/kg), STZ induced mice): 1.5 ± 0.02 | Actinobacteria, 16S rRNA gene sequencing of caecal content (gut microbiota): 0.35 ± 0.03 | Bacteroidates, 16S rRNA gene sequencing of caecal content (gut microbiota): 0.28 ± 0.05 | Bacteroidetes, 16S rRNA gene sequencing of caecal content (gut microbiota): 0.23 ± 0.09 | Bifldobacteriales, 16S rRNA gene sequencing of caecal content (gut microbiota): 0.5 ± 0.04 | Burkholderiaies, 16S rRNA gene sequencing of caecal content (gut microbiota): 0.34 ± 0.04 | Campylobacterioles, 16S rRNA gene sequencing of caecal content (gut microbiota): 0.61 ± 0.09 | Clostridiales, 16S rRNA gene sequencing of caecal content (gut microbiota): 0.29 ± 0.05 | Coriobacteriales, 16S rRNA gene sequencing of caecal content (gut microbiota): 0.32 ± 0.09 | Cyanobacteria, 16S rRNA gene sequencing of caecal content (gut microbiota): 0.3 ± 0.07 | Desulfovibrionales, 16S rRNA gene sequencing of caecal content (gut microbiota): 0.25 ± 0.06 | Enterobacteriales, 16S rRNA gene sequencing of caecal content (gut microbiota): 0.3 ± 0.06 | Eryslpelotrichales, 16S rRNA gene sequencing of caecal content (gut microbiota): 0.5 ± 0.07 | Firmicutes, 16S rRNA gene sequencing of caecal content (gut microbiota): 0.22 ± 0.07 | Lactibacllales, 16S rRNA gene sequencing of caecal content (gut microbiota): 0.25 ± 0.03 | Proteobacteria, 16S rRNA gene sequencing of caecal content (gut microbiota): 0.28 ± 0.04 | Selenomonadales, 16S rRNA gene sequencing of caecal content (gut microbiota): 0.16 ± 0.03 | Verrucomicrobia, 16S rRNA gene sequencing of caecal content (gut microbiota): 0.21 ± 0.07 | Verrucomicrobiales, 16S rRNA gene sequencing of caecal content (gut microbiota): 0.36 ± 0.08 | Glucose consumption (in words) (3T3-L1 adipocyte): significantly increased | Glucose consumption (3T3-L1 adipocyte; 1 µg/mL): 12.62 ± 0.67 mmol/L
